For one data set, the system named is IMR-90 human cells. Kind of data set: Human cell line toxicity testing. The format is cell-based.
The test system of data set [1] is T. brucei bloodstream form (BSF) parasites (cell line 90-13, a 427 strain). Kind of data set: microbe, parasite or virus in culture. The format is cell-based, Trypanosoma brucei. As to conditions: for % T. brucei BSF growth inhibition (10 μM): 10 μM compound; for % T. brucei BSF growth inhibition (10 μM) / inhibition at 10 µM: BLD = below level of detection; for inhibition at 10 µM: Trypanosoma brucei, A-427, read-out: % T. brucei BSF growth inhibition (10 μM), 10 μM compound.

The target in data set [2] is recombinant T. brucei hexokinase 1 (rTbHK1) (Trypanosoma brucei, UniProt Q38C42). The data set is described as follows: biochemical. Type of data set: biochemical.
Another data set has as its target Dopamine D3 (Homo sapiens, UniProt P35462). The data set is described as follows: PanLabs LeadProfilingScreen radioligand binding. The following applies: read-out: percent inhibition. The gist of the method: (§1)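 Test compound screened once, at 10 μM, against a panel of mammalian targets; each run in duplicate. Values are percent inhibition at that single concentration; no IC50 determinations were made.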

For data set [3], the target named is Dopamine transporter (DAT) (Homo sapiens, UniProt Q01959). The data set is described as follows: PanLabs LeadProfilingScreen radioligand binding. As to conditions: read-out: percent inhibition. The gist of the method: as §1
The next data set in a line: Plasma stability, human. The format is in vitro ADME.
The target in data set [4] is T1, Leukotriene, cysteinyl CysLT1 (Homo sapiens, UniProt Q9Y271).
T1 sequence (Q9Y271 1-337): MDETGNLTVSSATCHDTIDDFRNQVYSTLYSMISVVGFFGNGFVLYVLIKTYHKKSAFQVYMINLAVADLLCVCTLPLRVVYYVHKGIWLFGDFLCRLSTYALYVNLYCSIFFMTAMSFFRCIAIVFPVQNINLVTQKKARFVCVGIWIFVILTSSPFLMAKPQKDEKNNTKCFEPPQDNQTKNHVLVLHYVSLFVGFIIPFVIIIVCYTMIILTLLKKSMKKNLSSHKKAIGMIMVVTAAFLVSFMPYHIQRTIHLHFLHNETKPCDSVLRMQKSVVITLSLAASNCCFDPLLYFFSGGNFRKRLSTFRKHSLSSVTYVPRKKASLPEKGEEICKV
The data set is described as follows: PanLabs LeadProfilingScreen radioligand binding. The following applies: read-out: percent inhibition. The gist of the method: as §1

Data set [5] addresses T2, Serotonin (5-hydroxytryptamine) 5-HT1A (Homo sapiens, UniProt P08908).
T2 sequence (P08908 1-422): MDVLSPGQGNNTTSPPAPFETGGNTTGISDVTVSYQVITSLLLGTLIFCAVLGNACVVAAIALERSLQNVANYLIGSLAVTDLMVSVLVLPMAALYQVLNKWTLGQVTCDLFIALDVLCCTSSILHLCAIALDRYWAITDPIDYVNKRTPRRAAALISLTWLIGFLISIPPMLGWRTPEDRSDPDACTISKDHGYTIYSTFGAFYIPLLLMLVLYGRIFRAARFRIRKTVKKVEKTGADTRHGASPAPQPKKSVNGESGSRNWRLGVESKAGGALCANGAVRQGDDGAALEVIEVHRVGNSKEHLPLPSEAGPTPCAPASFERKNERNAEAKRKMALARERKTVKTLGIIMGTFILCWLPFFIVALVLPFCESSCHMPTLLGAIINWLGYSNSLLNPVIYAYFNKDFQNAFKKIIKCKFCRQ
The data set is described as follows: PanLabs LeadProfilingScreen radioligand binding. As to conditions: read-out: percent inhibition. The method, boiled down: as §1

Data set [6] has as its target T3, human HK 4 (human glucokinase, hGlk) (Homo sapiens, UniProt P35557).
T3 sequence (P35557 1-465): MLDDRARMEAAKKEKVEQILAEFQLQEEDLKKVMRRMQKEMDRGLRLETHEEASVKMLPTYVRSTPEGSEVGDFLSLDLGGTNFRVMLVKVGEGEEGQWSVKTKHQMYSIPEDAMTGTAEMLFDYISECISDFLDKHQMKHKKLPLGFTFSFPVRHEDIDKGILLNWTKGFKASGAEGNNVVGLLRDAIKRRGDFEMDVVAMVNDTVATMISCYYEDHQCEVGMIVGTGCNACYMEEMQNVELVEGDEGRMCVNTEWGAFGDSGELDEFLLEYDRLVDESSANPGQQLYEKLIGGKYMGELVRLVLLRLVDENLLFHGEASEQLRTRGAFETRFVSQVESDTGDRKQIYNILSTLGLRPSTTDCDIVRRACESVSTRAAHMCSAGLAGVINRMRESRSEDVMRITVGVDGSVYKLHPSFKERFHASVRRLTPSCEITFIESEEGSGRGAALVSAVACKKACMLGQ
The data set is described as follows: Specificity assay against human glucokinase. Type of data set: biochemical. The following applies: for inhibition at 10 µM: read-out: % hGlk inhibition (10 μM). The method, boiled down:
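Uses human hexokinase 4 (glucokinase; GenBank BC001890). Activity is read through a coupled reaction in which glucose-6-phosphate dehydrogenase converts the glucose-6-phosphate formed to 6-phosphogluconate. The coincident NADPH formation is followed at 340 nm.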

For the next data set, the target named is Histamine H2 (Homo sapiens, UniProt P25021). The data set is described as follows: PanLabs LeadProfilingScreen radioligand binding. The following applies: read-out: percent inhibition. The gist of the method:
as §1

Another data set concerns the target Dopamine D1 (Homo sapiens, UniProt P21728). The data set is described as follows: PanLabs LeadProfilingScreen radioligand binding. As to conditions: read-out: percent inhibition. The method, boiled down: as §1
Another data set has as its system Thyroid hormone. The data set is described as follows: PanLabs LeadProfilingScreen radioligand binding. The following applies: 10 μM, duplicate, rat. The method, boiled down:
as §1

Data set [7] is described as follows: Microsomal stability, mouse. Type of data set: in vitro ADME.
A short description of the next data set: Plasma stability, mouse. The format is in vitro ADME.
A short description of another data set: Plasma protein binding. The following applies: mouse, mouse species. The format is in vitro ADME.
A short description of data set [8]: Aqueous solubility, kinetic solubility method. As to conditions: pH 7.4.
Data set [9] in a line: Microsomal stability, human. The format is in vitro ADME.
The target of the next data set is T4, Adrenergic α1B (Rattus norvegicus, UniProt P15823).
T4 sequence (P15823 1-515): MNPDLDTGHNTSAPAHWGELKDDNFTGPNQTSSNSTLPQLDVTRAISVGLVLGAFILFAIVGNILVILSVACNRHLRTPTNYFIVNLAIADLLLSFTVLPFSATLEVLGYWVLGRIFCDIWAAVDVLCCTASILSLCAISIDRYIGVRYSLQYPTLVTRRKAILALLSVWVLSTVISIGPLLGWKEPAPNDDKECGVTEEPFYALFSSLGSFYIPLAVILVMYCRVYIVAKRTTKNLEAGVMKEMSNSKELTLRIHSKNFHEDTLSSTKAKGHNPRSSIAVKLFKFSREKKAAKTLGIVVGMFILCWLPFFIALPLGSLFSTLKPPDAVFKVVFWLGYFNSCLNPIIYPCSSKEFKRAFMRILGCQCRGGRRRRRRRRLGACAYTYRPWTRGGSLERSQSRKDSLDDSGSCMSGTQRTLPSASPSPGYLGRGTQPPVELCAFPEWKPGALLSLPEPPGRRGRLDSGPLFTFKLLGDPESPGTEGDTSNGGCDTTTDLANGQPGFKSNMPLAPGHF
The data set is described as follows: PanLabs LeadProfilingScreen radioligand binding. The following applies: read-out: percent inhibition. The gist of the method:
as §1

[10] abbreviates: read-out: IMR90 toxicity (EC50), IMR-90 cells, 44-46 h.
Setting [11] is: read-out: rTbHK1 potency (IC50 ± SEM), average of n ≥ 3 experiments.
[12] abbreviates: Homo sapiens, IMR-90, read-out: IMR90 toxicity (EC50).

In brackets after ≈: the same amount, converted by molar mass. Like-named read-outs stand apart in the source and are kept apart here.

Chain of Dopamine D3 (P35462 whole entry): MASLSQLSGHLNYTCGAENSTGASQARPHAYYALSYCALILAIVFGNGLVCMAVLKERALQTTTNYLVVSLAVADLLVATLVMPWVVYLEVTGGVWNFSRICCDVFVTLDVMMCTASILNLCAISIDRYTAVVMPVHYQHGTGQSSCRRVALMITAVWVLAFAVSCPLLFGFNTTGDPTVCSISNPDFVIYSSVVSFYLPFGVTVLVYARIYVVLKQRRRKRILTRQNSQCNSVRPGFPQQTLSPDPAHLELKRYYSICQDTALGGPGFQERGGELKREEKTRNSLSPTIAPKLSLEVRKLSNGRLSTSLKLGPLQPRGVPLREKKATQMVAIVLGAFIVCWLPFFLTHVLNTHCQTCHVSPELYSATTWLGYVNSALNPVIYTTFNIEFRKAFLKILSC
Chain of Dopamine D1 (P21728 whole entry): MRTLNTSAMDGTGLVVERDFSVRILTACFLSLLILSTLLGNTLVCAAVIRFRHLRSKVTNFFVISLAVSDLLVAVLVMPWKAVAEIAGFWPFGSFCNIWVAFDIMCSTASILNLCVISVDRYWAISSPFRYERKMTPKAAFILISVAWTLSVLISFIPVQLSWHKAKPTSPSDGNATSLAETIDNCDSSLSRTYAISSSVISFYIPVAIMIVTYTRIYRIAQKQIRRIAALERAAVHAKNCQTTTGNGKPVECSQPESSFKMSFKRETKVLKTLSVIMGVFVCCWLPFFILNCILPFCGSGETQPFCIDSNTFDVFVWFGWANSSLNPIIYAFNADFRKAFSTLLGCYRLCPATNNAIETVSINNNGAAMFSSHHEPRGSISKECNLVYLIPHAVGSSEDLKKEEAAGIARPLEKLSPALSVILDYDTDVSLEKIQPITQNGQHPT
Chain of Histamine H2 (P25021 whole entry): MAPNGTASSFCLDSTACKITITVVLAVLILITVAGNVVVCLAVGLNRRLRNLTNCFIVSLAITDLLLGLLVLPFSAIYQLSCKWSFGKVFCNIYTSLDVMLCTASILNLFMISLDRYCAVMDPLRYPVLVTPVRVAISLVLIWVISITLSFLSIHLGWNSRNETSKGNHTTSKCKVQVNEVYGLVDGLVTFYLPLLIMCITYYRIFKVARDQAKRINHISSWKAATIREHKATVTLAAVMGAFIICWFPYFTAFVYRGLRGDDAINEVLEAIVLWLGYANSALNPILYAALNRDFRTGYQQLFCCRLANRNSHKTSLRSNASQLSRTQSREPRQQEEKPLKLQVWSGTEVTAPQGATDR
Chain of Dopamine transporter (DAT) (Q01959 whole entry): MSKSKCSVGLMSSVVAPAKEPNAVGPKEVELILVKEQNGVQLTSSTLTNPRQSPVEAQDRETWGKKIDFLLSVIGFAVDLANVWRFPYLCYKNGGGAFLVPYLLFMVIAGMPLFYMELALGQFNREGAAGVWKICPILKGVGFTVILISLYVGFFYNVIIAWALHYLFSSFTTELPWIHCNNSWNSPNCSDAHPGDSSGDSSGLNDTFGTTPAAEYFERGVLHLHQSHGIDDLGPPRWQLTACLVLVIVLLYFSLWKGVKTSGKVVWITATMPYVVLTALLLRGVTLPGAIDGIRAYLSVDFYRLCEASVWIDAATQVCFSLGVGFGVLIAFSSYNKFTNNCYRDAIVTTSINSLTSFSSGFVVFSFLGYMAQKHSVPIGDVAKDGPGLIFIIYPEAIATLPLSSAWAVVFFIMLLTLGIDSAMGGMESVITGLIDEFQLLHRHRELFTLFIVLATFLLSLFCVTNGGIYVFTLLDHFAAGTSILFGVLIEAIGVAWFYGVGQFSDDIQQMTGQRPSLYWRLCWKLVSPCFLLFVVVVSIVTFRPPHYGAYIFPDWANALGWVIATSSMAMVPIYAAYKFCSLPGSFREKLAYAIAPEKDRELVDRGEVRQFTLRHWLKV

On to “4-methoxybenzamidochlorobenzoic acid [Compound 1]”, for which the “aqueous solubility (PBS buffer, pH 7.4)” value is > 274.3 μM. For the same molecule, the EC50 with IMR-90 human cells (setting [10]) was > 25 µM. The “activity on whole T. brucei BSF parasites (in words)” value in [1] is reported as “no appreciable activity”. In data set [2] (setting [11]), the IC50 came to 9.1 µM.

`CC(C)(C)c1ccc(C(=O)Nc2cc(Cl)c(-c3ccccc3)cc2C(=O)O)cc1` [Compound 4f]: the inhibition at 10 µM came out at 86% at Dopamine D3; 88% in data set [3]; 87% in data set [4]; 90% in data set [5]; 35.2 ± 8.3% in data set [6]; 98% on Histamine H2. The inhibition at 10 µM in [1] was 95%; on Dopamine D1 it was 57%; at Adrenergic α1B, 53%. Also, the “plasma stability, % parent remaining after 3 h” value in the data set “Plasma stability, human” is 80.8%; in “Plasma stability, mouse”, 97.4%. Further, the EC50 in the data set with IMR-90 human cells (setting [12]) is > 25 µM. Besides, the Papp in “PAMPA permeability” (PAMPA permeability (Pe), donor pH 6.2, acceptor pH 7.4) was found to be 1.6 ×10⁻⁶ cm/s; in the data set “PAMPA permeability” (pH 7.4, PAMPA permeability (Pe), donor pH 7.4, acceptor pH 7.4), 49 ×10⁻⁶ cm/s. The “% T. brucei BSF growth inhibition (10 μM)” value in data set [1] (10 µM) turned out to be 95.4 ± 0.8%. In the data set with Thyroid hormone, this molecule gave a percent inhibition of 65%. Also, the “improvement in rTbHK1 potency” value in [2] (compared to bromide 2) was 3.5 fold. For the same molecule, the “microsomal stability, % parent remaining after 1 h” value is 55.5% in data set [7] and 46.5% in data set [9]. For the same molecule, the figures for the fraction unbound in the data set “Plasma protein binding” (1 μM) and in the data set “Plasma protein binding” (10 μM) were 0.01 and 0.009, respectively. The concentration in solution in data set [8] (solubility) was 9.6 µM (≈ 3.92 µg/mL).

Turning to `CC(C)(C)c1ccc(C(=O)Nc2cc(Cl)c(-c3ccccc3F)cc2C(=O)O)cc1` [Compound 4p], the “% hGlk inhibition (10 μM)” value in data set [6] (10 μM compound, BLD = below level of detection) was 24.5 ± 2.5%. Moreover, in the data set with IMR-90 human cells (setting [10]), the EC50 is > 25 µM. Also, the “% T. brucei BSF growth inhibition (10 μM)” value in data set [1] stood at 92.8 ± 2.0%. Moreover, in data set [1] (3-day growth, n ≥ 3), the “T. brucei BSF potency (LD50 ± SEM)” value turned out to be 5.2 ± 0.9 µM. Besides, the IC50 in [2] (setting [11]) was 2.08 ± 0.07 µM.

In the case of `CC(C)(C)c1ccc(C(=O)Nc2cc(Cl)c(-c3ccc[nH]3)cc2C(=O)O)cc1` [Compound 4bb], the figures for the inhibition at 10 µM in data set [6] and in data set [1] were 6.1 ± 0.1% and 57 ± 7.1%, respectively. The EC50 with IMR-90 human cells (setting [12]) is > 25 µM. The IC50 in data set [2] turned out to be 0.5 ± 0.05 µM.

Regarding `CC(C)(C)c1ccc(C(=O)Nc2cc(Cl)c(-c3cccs3)cc2C(=O)O)cc1` [Compound 4u], the inhibition at 10 µM in data set [6] turned out to be 12.5 ± 1.3%; in data set [1], 69.1 ± 5.8%. The EC50 in the data set with IMR-90 human cells (setting [12]) is > 25 µM. Also, in data set [2], the IC50 came to 0.47 ± 0.15 µM.

The record behind these values is PMC5808564 (ChemMedChem, 2017).
